Results as given in ChEMBL document CHEMBL1124984, “Benzophenone dicarboxylic acid antagonists of leukotriene B4. 2. Structure-activity relationships of the lipophilic side chain” (J Med Chem, 1990).

Tests used:
[1] = target: T1, Leukotriene B4 receptor (Homo sapiens) (UniProt Q9NPC1+Q15722); test: Antagonistic activity against Leukotriene B4 receptor by using [3H]- LTB4 as a radioligand at a concentration of 10e-6 M; format: functional
Summary of the method: (§1)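 Neutrophil suspensions (≥90% neutrophils, ≥90% viable) at 2 × 10^7 cells/mL in Hanks' balanced salt solution with 0.1% ovalbumin. Cells were incubated 10 min at 4 °C with compound in DMSO and [3H]LTB4 added as a 2.65 nM solution. Cells were spun 2 min through dibutyl/dinonyl phthalate (7:2) and the pellet counted by scintillation. Nonspecific binding was measured with >2000-fold excess unlabeled ligand. Results are % inhibition of specific binding, mean of ≥3 replicates.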

[2] = target: T1, Leukotriene B4 receptor (Homo sapiens); test: Antagonistic activity against Leukotriene B4 receptor by using [3H]- LTB4 as a radioligand at a concentration of 10e-7 M; format: functional; summary of the method: as §1
[3] = target: T1, Leukotriene B4 receptor (Homo sapiens); test: Antagonistic activity against Leukotriene B4 receptor by using [3H]- LTB4 as a radioligand at a concentration of 10e-8 M; format: functional; summary of the method: as §1
[4] = target: T1, Leukotriene B4 receptor (Homo sapiens); test: Antagonistic activity against Leukotriene B4 receptor by using [3H]- LTB4 as a radioligand at a concentration of 10e-5 M; format: functional; summary of the method: as §1
[5] = target: T2, Leukotriene B4 receptor 1 (Homo sapiens, UniProt Q15722); test: Inhibition of binding of B4 (LTB4) to Leukotriene B4 receptor on intact human neutrophils at a concentration of 10e -8M.; summary of the method: as §1
[6] = target: T2, Leukotriene B4 receptor 1; test: Inhibition of binding of B4 (LTB4) to its Leukotriene B4 receptor on intact human neutrophils at a concentration of 10e -7M.; summary of the method: as §1
[7] = target: T2, Leukotriene B4 receptor 1; test: Inhibition of specific binding of [3H]LTB4 to Leukotriene B4 receptor in human neutrophils

T1 sequence (Q15722 whole entry, looked up): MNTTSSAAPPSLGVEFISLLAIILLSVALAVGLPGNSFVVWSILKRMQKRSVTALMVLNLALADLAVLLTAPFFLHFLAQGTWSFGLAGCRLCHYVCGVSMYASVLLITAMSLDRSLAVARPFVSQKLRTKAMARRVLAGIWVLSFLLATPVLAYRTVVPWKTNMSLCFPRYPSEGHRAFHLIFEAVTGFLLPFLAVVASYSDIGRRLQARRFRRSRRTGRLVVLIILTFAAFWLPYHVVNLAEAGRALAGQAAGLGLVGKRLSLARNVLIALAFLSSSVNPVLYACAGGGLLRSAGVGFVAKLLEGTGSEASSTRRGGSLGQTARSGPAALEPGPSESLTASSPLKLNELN
T1 sequence (Q9NPC1 whole entry, looked up): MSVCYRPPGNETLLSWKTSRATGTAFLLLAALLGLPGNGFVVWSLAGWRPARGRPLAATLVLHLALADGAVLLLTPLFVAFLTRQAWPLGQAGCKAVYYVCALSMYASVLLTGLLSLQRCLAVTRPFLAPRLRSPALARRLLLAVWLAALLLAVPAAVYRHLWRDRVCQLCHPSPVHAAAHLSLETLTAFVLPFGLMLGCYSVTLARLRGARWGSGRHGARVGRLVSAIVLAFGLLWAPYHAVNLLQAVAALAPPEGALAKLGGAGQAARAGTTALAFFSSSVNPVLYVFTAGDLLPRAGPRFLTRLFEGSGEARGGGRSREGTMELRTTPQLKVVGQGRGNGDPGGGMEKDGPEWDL
T2 sequence (Q15722 whole entry): as the sequence (Q15722 whole entry, looked up) above

SMILES | inhibition [1] [%] | inhibition [2] [%] | inhibition [3] [%] | inhibition [4] [%] | inhibition [5] [%] | inhibition [6] [%] | IC50 [7] [nM]
CCCCCCCCCCCCCCOc1ccc(C(=O)c2cccc(C(=O)O)c2)cc1CCC(=O)O | 29 |  |  | 73 | 0 | 0 | 
O=C(O)CCc1cc(C(=O)c2cccc(C(=O)O)c2)ccc1OCCCCOc1ccccc1 | 16 |  |  | 67 |  |  | 
O=C(O)CCc1cc(C(=O)c2cccc(C(=O)O)c2)ccc1OCCCCCCc1ccccc1 | 85 |  |  | 100 | 14 | 36 | 
C[S+]([O-])c1ccc(/C=C/CCCCOc2ccc(C(=O)c3cccc(C(=O)O)c3)cc2CCC(=O)O)cc1 (stereo not drawn) | 95 | 86 | 36 | 99 |  |  | 
O=C(O)CCc1cc(C(=O)c2cccc(C(=O)O)c2)ccc1OCCc1ccccc1 | 3 |  |  | 37 |  |  | 
O=C(O)CCc1cc(C(=O)c2cccc(C(=O)O)c2)ccc1OCCCCCCc1ccc(O)cc1 | 90 | 43 | 6 | 100 |  |  | 
CSc1ccc(/C=C/CCCCOc2ccc(C(=O)c3cccc(C(=O)O)c3)cc2CCC(=O)O)cc1 | 79 | 18 |  | 100 |  |  | 
O=C(O)CCc1cc(C(=O)c2cccc(C(=O)O)c2)ccc1OCCCCSc1ccccc1 | 29 |  |  | 89 |  |  | 
COc1ccc(C#CCCCCOc2ccc(C(=O)c3cccc(C(=O)O)c3)cc2CCC(=O)O)cc1 | 90 | 45 | 9 | 100 |  |  | 
O=C(O)CCc1cc(C(=O)c2cccc(C(=O)O)c2)ccc1OCCCCCCc1ccc(Cl)cc1 | 93 | 42 | 15 | 100 |  |  | 
CCCCCCCCCCOc1ccc(C(=O)c2cccc(C(=O)O)c2)cc1CCC(=O)O | 60 |  |  | 95 |  | 7 | 
O=C(O)CCc1cc(C(=O)c2cccc(C(=O)O)c2)ccc1OCCCC[S+]([O-])c1ccccc1 (stereo not drawn) | 0 |  |  | 22 |  |  | 
O=C(O)CCc1cc(C(=O)c2cccc(C(=O)O)c2)ccc1OCCCCc1ccccc1 | 21 |  |  | 78 |  |  | 
CCOc1ccc(C(=O)c2cccc(C(=O)O)c2)cc1CCC(=O)O | 0 |  |  | 0 | 0 | 0 | 
COc1cccc(/C=C/CCCCOc2ccc(C(=O)c3cccc(C(=O)O)c3)cc2CCC(=O)O)c1 | 91 | 49 | 13 | 99 |  |  | 
Cc1ccc(/C=C/CCCCOc2ccc(C(=O)c3cccc(C(=O)O)c3)cc2CCC(=O)O)cc1 | 96 | 73 | 24 |  |  |  | 
COc1ccc(/C=C\CCCCOc2ccc(C(=O)c3cccc(C(=O)O)c3)cc2CCC(=O)O)cc1 | 76 | 31 | 0 | 90 |  |  | 
COc1ccc(/C=C/CCCCOc2ccc(C(=O)c3cccc(C(=O)O)c3)cc2CCC(=O)O)cc1 | 95 | 88 | 40 | 100 |  |  | 13.2
O=C(O)CCc1cc(C(=O)c2cccc(C(=O)O)c2)ccc1OCCCCCCc1ccc(F)cc1 | 77 | 22 | 6 | 100 |  |  | 
O=C(O)CCc1cc(C(=O)c2cccc(C(=O)O)c2)ccc1OCc1ccccc1 | 3 |  |  | 31 |  |  | 
COc1ccccc1CCCCCCOc1ccc(C(=O)c2cccc(C(=O)O)c2)cc1CCC(=O)O | 91 | 3 | 5 | 100 |  |  | 

The remaining lines, values ahead:

inhibition [1] [%] | inhibition [2] [%] | inhibition [3] [%] | inhibition [4] [%] | inhibition [5] [%] | inhibition [6] [%] | IC50 [7] [nM] | SMILES
96 | 66 | 20 | 100 |  |  |  | COc1ccc(/C=C/CCCCOc2ccc(C(=O)c3cccc(C(=O)O)c3)cc2CCC(=O)O)c(OC)c1
7 |  |  | 0 |  |  |  | COc1ccc(C(=O)c2cccc(C(=O)O)c2)cc1CCC(=O)O
92 | 34 | 3 | 100 |  |  |  | O=C(O)CCc1cc(C(=O)c2cccc(C(=O)O)c2)ccc1OCCCC/C=C/c1ccccc1
96 | 68 | 18 | 100 |  |  |  | COc1ccc(CCCCCCOc2ccc(C(=O)c3cccc(C(=O)O)c3)cc2CCC(=O)O)cc1
4 |  |  | 18 |  |  |  | O=C(O)CCc1cc(C(=O)c2cccc(C(=O)O)c2)ccc1OCCCCS(=O)(=O)c1ccccc1
19 |  |  | 60 |  |  |  | O=C(O)CCc1cc(C(=O)c2cccc(C(=O)O)c2)ccc1OCCCc1ccccc1
 | 28 | 0 |  |  |  |  | O=C(O)CCc1cc(C(=O)c2cccc(C(=O)O)c2)ccc1OCCCCCCCCCCc1ccccc1
35 |  |  | 87 | 0 | 0 |  | CCCCCCCCOc1ccc(C(=O)c2cccc(C(=O)O)c2)cc1CCC(=O)O
 |  |  | 72 |  |  |  | O=C(O)CCc1cc(C(=O)c2cccc(C(=O)O)c2)ccc1OCCCCc1cccs1
90 | 46 | 11 |  |  |  |  | CC(=O)c1ccc(CCCCCCOc2ccc(C(=O)c3cccc(C(=O)O)c3)cc2CCC(=O)O)cc1
89 | 60 | 31 | 98 |  |  |  | CS(=O)(=O)c1ccc(/C=C/CCCCOc2ccc(C(=O)c3cccc(C(=O)O)c3)cc2CCC(=O)O)cc1
10 |  |  | 56 | 0 | 0 |  | CCCCCCOc1ccc(C(=O)c2cccc(C(=O)O)c2)cc1CCC(=O)O
89 | 46 |  | 95 |  |  |  | COc1cccc(CCCCCCOc2ccc(C(=O)c3cccc(C(=O)O)c3)cc2CCC(=O)O)c1
100 | 88 | 25 | 100 |  |  |  | COc1ccccc1/C=C/CCCCOc1ccc(C(=O)c2cccc(C(=O)O)c2)cc1CCC(=O)O
